# In the library only some 2.1% were active in any assay of this set; here they are far more common.
# TDP2 absorb – TDP2 (human) inhibition, absorbance primary screen; inhibition, % at 12.8 µM; recombinant TDP2, T5PNP hydrolysis, p-nitrophenol absorbance 415 nm; 370,000 tested, 0.34% active;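 active = inhibition above the mean of all tested compounds plus 3 SD, set per campaign, cut at about 25% in these data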
#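 System: recombinant human TDP2 / Amount: 120 nM TDP2 per well / Also added: 5 mM T5PNP chromogenic substrate / Doses: 12.8 µM single point, 1% DMSO / Incubation: 2 h at 37 °C / Detection: p-Nitrophenol epi absorbance / Evaluation: % inhibition relative to enzyme-containing and enzyme-free wells / Repeats: singlicate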
# PP5 primary – PP5 (human) phosphatase inhibition | P53041 | purified PP5c, OMFP substrate fluorescence | inhibition, % at 6.7 µM | 320,000 tested, 0.18% active | AID 1987;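 active = inhibition above the campaign's mean inhibition across all tested compounds plus 3 SD, cut at about 9.5% in these data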
# Target sequence (P53041 whole entry, looked up): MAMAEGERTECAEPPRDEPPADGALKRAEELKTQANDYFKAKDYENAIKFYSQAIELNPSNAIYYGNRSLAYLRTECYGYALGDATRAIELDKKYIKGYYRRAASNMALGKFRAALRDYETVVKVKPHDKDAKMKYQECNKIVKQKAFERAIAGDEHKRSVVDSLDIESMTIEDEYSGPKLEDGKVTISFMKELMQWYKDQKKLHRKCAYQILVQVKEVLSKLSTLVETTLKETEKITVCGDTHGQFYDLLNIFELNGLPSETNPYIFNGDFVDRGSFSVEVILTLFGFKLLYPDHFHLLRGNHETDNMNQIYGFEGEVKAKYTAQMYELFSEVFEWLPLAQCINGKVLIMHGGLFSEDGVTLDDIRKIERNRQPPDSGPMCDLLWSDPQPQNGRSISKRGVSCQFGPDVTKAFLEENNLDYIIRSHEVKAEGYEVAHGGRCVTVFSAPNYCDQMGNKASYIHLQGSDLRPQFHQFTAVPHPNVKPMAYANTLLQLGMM
# PP1 counter – blocks human PP1-alpha phosphatase, a PP5 counter-screen | purified PP1alpha, OMFP fluorescence | P62136 | inhibition, % at 6.7 µM | 320,000 tested, 0.9% active | AID 2235;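 active = inhibition above the mean inhibition of all tested compounds plus 3 SD, computed separately for each screening campaign, cut at about 15% in these data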
# GSTO1 inh – counter-screen for RBBP9 inhibitors: inhibitors of human GSTO1; AID 1974; P78417; recombinant GSTO1, activity-based probe fluorescence polarization; 300,000 tested, 1.1% active; inhibition, % at 5.96 µM;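 active = inhibition above the campaign mean inhibition plus 3 SD, cut at about 35% in these data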
# Apaf-1 inh – blocks human Apaf-1 apoptosome activity; reconstituted apoptosome caspase-3 activity, DEVD-Rh110 fluorescence; O14727; 330,000 tested, 0.71% active; inhibition, % at 20 µM; active = inhibition of at least 40% at 20 µM
#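 System: Apoptosome proteins | Medium: Hepes pH 7.5 with detergent and BSA | Also added: Cytochrome c trigger plus (Z-DEVD)2-Rh110 caspase-3 substrate | Incubation: 30 min compound preincubation, 50 min activation, room temperature | Detection: Rhodamine 110 fluorescence at Ex 480/Em 540 nm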
# Apaf-1 inh conf2 – Apaf-1 inhibition, single-dose confirmed | AID 504614 | 1,800 tested, 25% active | shares compounds with Apaf-1 inh | inhibition, % at 20 µM | reconstituted apoptosome, caspase-3 DEVD-Rh110 fluorescence;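 active = mean inhibition of at least 40% at 20 µM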
# Rh110 quench – counter-screen for Apaf-1 inhibitors: fluorescence interference | shares compounds with Apaf-1 inh | Rh110 fluorescence interference, quenched caspase reaction | activation (fluorescence interference), % at 20 µM | 1,800 tested, under 10 active | AID 504615;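 active = signal rise of 40% or more at 20 µM, treated as a fluorescence artifact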
# Fluor interf inh – Apaf-1 inhibitor counter-screen fluorescence artifact | shares compounds with Apaf-1 inh | fluorescence interference counterscreen, Apaf-1 assay format | IC50, µM | 460 tested, under 10 active; call rule not given here
# Hits are given with their value; 0 = inactive; - = not tested or not shown; ! = not confirmed by another sample.
SMILES,TDP2 absorb,PP5 primary,PP1 counter,GSTO1 inh,Apaf-1 inh,Apaf-1 inh conf2,Rh110 quench,others
CCOC(=O)C1CCN(S(=O)(=O)c2ccc3c(c2)CCCN3C(C)=O)CC1,0,0,0,0,0,-,-,
O=C(c1[nH]ncc1-c1ccccc1)C1CO1 (centres undefined),0,0,0,0,0,-,-,
COC(=O)[C@@]12CCCCC3=C1N(CCC3)C(=O)[C@H]2CC(=O)N1CCCCC1,0,-,-,-,-,-,-,
O=C(O)c1cccc(N/N=C/c2ccc(OC(F)(F)F)cc2)c1,0,0,0,0,0,-,-,
C[C@@H](CN1CCC[C@H]1CN1C(N)=NC[C@@H]1Cc1ccccc1)N1C[C@@H](Cc2ccccc2)N(CCc2ccc(Cl)c(Cl)c2)C1=N,-,-,-,-,74,0,0,
C[C@H]1CCC[C@@H](O)CC(=O)c2c(O)cc(O)cc2CC(=O)O1,0,-,-,-,-,-,-,
COc1cc(C(=O)N2CCN(c3cccc(C)c3C)CC2)ccc1OCC(=O)N1CCOCC1,0,0,0,-,51,0,0,
COc1cccc(-c2sc3ccccc3c2-c2ccc(OCCN(C)C)cc2)c1,0,-,-,-,76,0,0,
C[C@@H]1CN(C(=O)OC(C)(C)C)CCN1c1ccc(N2CCS(=O)(=O)CC2)c(C#N)c1,0,-,-,-,-,-,-,
CC(C)[C@@H]1CN=C(N)N1C[C@@H]1CCCN1C[C@H](C)N1C[C@@H](Cc2ccccc2)N(CCc2ccc(Cl)c(Cl)c2)C1=N,-,-,-,-,54,0,0,
CCOC(=O)N/N=C/c1ccccc1OCc1ccc(Cl)cc1,0,0,0,0,0,-,-,
Cc1cc(=O)n2[nH]c(-c3ccc(F)cc3)cc2n1,0,0,0,0,0,-,-,
COc1cccc(-c2sc3cc(OC)c(OC)cc3c2-c2ccc(OCCN3CCCCC3)cc2)c1,-,-,-,-,66,0,0,
C[C@H](O)[C@@H]1C(=O)N2CCc3c([nH]c4cccc(-c5ccccc5)c34)[C@@H]2C[C@@H]1N(C)C(=O)C1CCCCC1,0,-,-,-,-,-,-,
COCCCC/C(=N\OCCN)c1ccc(C(F)(F)F)cc1,0,0,0,0,99.0!,0,0,
Cc1cc2cc(CNC(=O)c3ccc(S(=O)(=O)N4CCCCC4)cc3)ccc2n1C,0,0,0,0,53.3,0,0,
O=C(Nc1cccc(Br)c1)OC1CC2CC1[C@H]1CCCCN1C2 (some centres undefined),0,-,-,-,-,-,-,
O=C(NCCN1CCOCC1)c1cc(-c2ccc(Br)cc2)on1,0,0,0,0,0,-,-,
CC1CCN(C(=O)COC(=O)c2ccc([N+](=O)[O-])o2)CC1,0,-,-,-,0,-,-,
CCC[C@@H](CN1CCC[C@H]1CN1C(N)=NC[C@H]1CC(C)C)N1C[C@@H](Cc2ccccc2)N(CCc2ccc(Cl)c(Cl)c2)C1=N,0,-,-,-,68,0,0,
COC(=O)[C@]12C[C@H](CC(=O)NCC3CCCCC3)C(=O)N(CCC3=CCCCC3)C1=C[C@H](C1CCCC1)O[C@@H]2C,0,-,-,-,-,-,-,
CCc1cccc(C)c1NC(=S)NCc1ccc2c(c1)cc(C)n2C,0,0,0,0,54.6,0,0,
COc1ccc(Cn2ccc3ccc(-c4ccc5ccn(C(=O)c6ccc(C)cc6)c5c4)cc32)cc1,0,-,-,-,-,-,-,
COc1cccc(-c2sc3ccccc3c2-c2ccc(OCCN3CCCCC3)cc2)c1,-,-,-,-,64,0,0,
CC1=C(C(=O)N2CCOCC2)C(c2ccc(O)cc2)NC(=S)N1 (centres undefined),0,0,0,0,0,-,-,
SMILES,TDP2 absorb,PP5 primary,PP1 counter,GSTO1 inh,Apaf-1 inh,Apaf-1 inh conf2,Rh110 quench,others
CC(=O)NC1N=C(C)N(c2ccccc2)C1=O (centres undefined),0,0,0,0,70.5,0,0,
O=C1Cc2ccccc2C(=O)N1CCc1ccccc1,0,0,0,0,79.0,94.9,0,Fluor interf inh=0
CCCCCCSc1cccc(-c2nc3ccc(C)cn3c2NC2CCCCC2)c1,0,0,0,0,0,-,-,
O=C(/C=C/c1ccccc1Cl)OCC(=O)N1CCc2ccccc21,0,-,-,-,-,-,-,
CN1CCc2c(C#N)c(N3CCCCC3)nc(NCc3ccccc3)c2C1,0,0,0,0,52,0,0,
Cn1c(C(=O)N2CCN(c3nc4ccccc4s3)CC2)cc2sccc21,0,0,0,0,40.7,0,0,
CC(C)=C1C(=O)NN(c2ccc(F)c(Cl)c2)C1=O,0,0,0,0,0,-,-,
O=S(=O)(c1ccccc1Br)N(Cc1cn(CC2CCCCC2)nn1)C1CC1,0,-,-,-,-,-,-,
CN1Cc2c(N3CCOCC3)nc3sc(C(=O)c4ccc(Br)cc4)c(N)c3c2CC1(C)C,0,0,0,0,56,62,0,Fluor interf inh=0
Nc1c(C(=O)NCc2ccco2)c2nc3ccccc3nc2n1CCc1ccccc1F,0,0,0,0,61.4,0,0,
N#Cc1c(NCCCO)nc(NCc2ccccc2)c2c1CCN(Cc1ccccc1)C2,0,0,0,0,69,0,0,
O=C1c2ccccc2-c2nnc(-c3ccc(F)cc3)cc21,0,0,0,0,78,0,0,
COC(=O)C1=C(C)N(C)C(=NCC2CC2)NC1CCc1ccccc1 (centres undefined),0,-,-,-,-,-,-,
Cc1nn(-c2ccccc2)c2sc(C(=O)NC3CCCCCC3)cc12,0,-,-,-,-,-,-,
COc1ccc2c(-c3ccc(OCCN4CCCCC4)cc3)c(-c3ccccc3OC)sc2c1,-,-,-,-,60,0,0,
COc1ccc2c(c1)[C@@H](NC(=O)C(F)(F)F)[C@@H]1CCCC[C@]21c1ccccc1,0,-,-,-,-,-,-,
CCCCC(=O)N[C@H]1CC[C@@]23CCCN2C(=O)CCC[C@H]3[C@H]1CCC,0,-,-,-,-,-,-,
COc1cc(OC)cc(C(=O)Nn2c(C)nc3ccccc3c2=O)c1,0,0,0,0,0,-,-,
O=C(Nc1ccc2nc(-c3ccco3)c(-c3ccco3)nc2c1)NC1CC1,-,-,-,-,47,0,0,
COc1ccc(-c2nc3nc(C)c(Cc4ccccc4)c(=O)n3[nH]2)cc1,0,0,0,0,49.5,46.7,0,
CCCCCc1cc(=O)oc2c(C(CCN(CC)CC)c3ccc(OC)cc3)c(OC)cc(OC)c12 (centres undefined),0,0,0,0,60.6,0,0,
CCCSc1nnc(NC(=O)CSc2sc3c(O)cc(=O)[nH]c3c2C#N)s1,0,0,0,0,0,-,-,
COc1ccc(/C=N/NC(=O)c2nn(-c3ccc(Cl)cc3)c(=O)c3c(N)scc23)cc1,0,0,17.1,0,53.8,0,0,
CN(C)c1cccc2c1c(NC(=O)c1ccc(F)cc1)nn2C,0,0,0,0,91.9,0,0,

# Source: PubChem
